# According to ChEMBL document CHEMBL1781892, “Microwave assisted synthesis and structure-activity relationship of 4-hydroxy-N'-[1-phenylethylidene]-2H/2-methyl-1,2-benzothiazine-3-carbohydrazide 1,1-dioxides as anti-microbial agents” (2011):
# Columns and labels:
# Trichoderma viride [1] = assay: Antifungal activity against Trichoderma viride using 1 x 10^5 spore/100 uL assessed as 99.5% fungal killing of original inoculum after 72 hrs by microdilution method; assay type: functional
# Pseudomonas aeruginosa = assay: Antibacterial activity against Pseudomonas aeruginosa using 1 x 10^4 CFU/ml inoculum after 24 hrs by microdilution method; assay type: functional
# Curvularia australiensis [2] = assay: Antifungal activity against Drechslera australiensis using 1 x 10^5 spore/100 uL assessed as 99.5% fungal killing of original inoculum after 72 hrs by microdilution method; assay type: functional
# Aspergillus flavus [3] = assay: Antifungal activity against Aspergillus flavus using 1 x 10^5 spore/100 uL after 72 hrs by microdilution method; assay type: functional
# Bacillus thuringiensis = assay: Antibacterial activity against Bacillus thuringiensis using 1 x 10^4 CFU/ml inoculum after 24 hrs by microdilution method; assay type: functional
# [4] = Antifungal activity against Trichoderma reesei using 1 x 10^5 spore/100 uL after 72 hrs by microdilution method; assay type: functional
# Method in brief: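 Spores washed from malt agar cultures with sterile 0.85% saline plus 0.1% Tween 80, adjusted to about 1.0×10^5 per 100 µl well. Compounds from a 1 mg/ml DMSO stock were serially diluted in malt broth with inoculum in 96-well plates and incubated 72 h at 28 °C. MIC is the lowest concentration with no visible growth under a binocular microscope. DMSO served as negative control.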
# Bacillus subtilis = assay: Antibacterial activity against Bacillus subtilis using 1 x 10^4 CFU/ml inoculum after 24 hrs by microdilution method; assay type: functional
# Curvularia australiensis [5] = assay: Antifungal activity against Drechslera australiensis using 1 x 10^5 spore/100 uL after 72 hrs by microdilution method; assay type: functional
# Aspergillus flavus [6] = assay: Antifungal activity against Aspergillus flavus using 1 x 10^5 spore/100 uL assessed as 99.5% fungal killing of original inoculum after 72 hrs by microdilution method; assay type: functional
# Escherichia coli = assay: Antibacterial activity against Escherichia coli using 1 x 10^4 CFU/ml inoculum after 24 hrs by microdilution method; assay type: functional
# Aspergillus fumigatus [7] = assay: Antifungal activity against Aspergillus fumigatus using 1 x 10^5 spore/100 uL assessed as 99.5% fungal killing of original inoculum after 72 hrs by microdilution method; assay type: functional
# Aspergillus niger [8] = assay: Antifungal activity against Aspergillus niger using 1 x 10^5 spore/100 uL after 72 hrs by microdilution method; assay type: functional
# Bacillus cereus = assay: Antibacterial activity against Bacillus cereus using 1 x 10^4 CFU/ml inoculum after 24 hrs by microdilution method; assay type: functional
# Salmonella typhi = assay: Antibacterial activity against Salmonella typhi using 1 x 10^4 CFU/ml inoculum after 24 hrs by microdilution method; assay type: functional, Salmonella enterica subsp. enterica serovar Typhi
# Staphylococcus aureus = assay: Antibacterial activity against Staphylococcus aureus using 1 x 10^4 CFU/ml inoculum after 24 hrs by microdilution method; assay type: functional
# Aspergillus niger [9] = assay: Antifungal activity against Aspergillus niger using 1 x 10^5 spore/100 uL assessed as 99.5% fungal killing of original inoculum after 72 hrs by microdilution method; assay type: functional
# Trichoderma viride [10] = assay: Antifungal activity against Trichoderma viride using 1 x 10^5 spore/100 uL after 72 hrs by microdilution method; assay type: functional
# Aspergillus fumigatus [11] = assay: Antifungal activity against Aspergillus fumigatus using 1 x 10^5 spore/100 uL after 72 hrs by microdilution method; assay type: functional
# [12] = Antifungal activity against Trichoderma reesei using 1 x 10^5 spore/100 uL assessed as 99.5% fungal killing of original inoculum after 72 hrs by microdilution method; assay type: functional
SMILES,MFC (Trichoderma viride [1]),MIC (Pseudomonas aeruginosa),MFC (Curvularia australiensis [2]),MIC (Aspergillus flavus [3]),MIC (Bacillus thuringiensis),MIC [4],MIC (Bacillus subtilis),MIC (Curvularia australiensis [5]),MFC (Aspergillus flavus [6]),MIC (Escherichia coli),MFC (Aspergillus fumigatus [7]),MIC (Aspergillus niger [8]),MIC (Bacillus cereus),MIC (Salmonella typhi),MIC (Staphylococcus aureus),MFC (Aspergillus niger [9]),MIC (Trichoderma viride [10]),MIC (Aspergillus fumigatus [11]),MFC [12]
C/C(=N\NC(=O)C1=C(O)c2ccccc2S(=O)(=O)N1)c1ccc(N)cc1,142.8 ×10⁻² umol,24.5 ×10⁻² umol,129.5 ×10⁻² umol,82.9 ×10⁻² umol,6.1 ×10⁻² umol,70.3 ×10⁻² µmol,6 ×10⁻² umol,70 ×10⁻² umol,175.9 ×10⁻² umol,22.9 ×10⁻² umol,150.1 ×10⁻² umol,83.8 ×10⁻² umol,6.2 ×10⁻² umol,27.7 ×10⁻² umol,20.5 ×10⁻² umol,177.5 ×10⁻² umol,71.3 ×10⁻² umol,74 ×10⁻² umol,138 ×10⁻² µmol
C/C(=N\NC(=O)C1=C(O)c2ccccc2S(=O)(=O)N1C)c1ccc(N)cc1,142 ×10⁻² umol,24.3 ×10⁻² umol,133.7 ×10⁻² umol,82.9 ×10⁻² umol,6.3 ×10⁻² umol,68 ×10⁻² µmol,6.2 ×10⁻² umol,69.8 ×10⁻² umol,166.3 ×10⁻² umol,22.4 ×10⁻² umol,151.6 ×10⁻² umol,83.7 ×10⁻² umol,6.2 ×10⁻² umol,27.5 ×10⁻² umol,20.4 ×10⁻² umol,167 ×10⁻² umol,71.1 ×10⁻² umol,73.6 ×10⁻² umol,136 ×10⁻² µmol
C/C(=N\NC(=O)C1=C(O)c2ccccc2S(=O)(=O)N1C)c1ccc(F)cc1F,143 ×10⁻² umol,30.5 ×10⁻² umol,144.2 ×10⁻² umol,76.3 ×10⁻² umol,8 ×10⁻² umol,68.4 ×10⁻² µmol,7.8 ×10⁻² umol,72.1 ×10⁻² umol,149.4 ×10⁻² umol,28.9 ×10⁻² umol,140.1 ×10⁻² umol,76.5 ×10⁻² umol,7.5 ×10⁻² umol,33.1 ×10⁻² umol,27.6 ×10⁻² umol,143.6 ×10⁻² umol,72.1 ×10⁻² umol,69.6 ×10⁻² umol,130 ×10⁻² µmol
C/C(=N\NC(=O)C1=C(O)c2ccccc2S(=O)(=O)N1)c1cccc(O)c1,>200 ×10⁻² umol,21.2 ×10⁻² umol,>200 ×10⁻² umol,>100 ×10⁻² umol,4.4 ×10⁻² umol,> 100 ×10⁻² µmol,4.6 ×10⁻² umol,>100 ×10⁻² umol,>200 ×10⁻² umol,19.7 ×10⁻² umol,>200 ×10⁻² umol,>100 ×10⁻² umol,4.5 ×10⁻² umol,23.5 ×10⁻² umol,18.4 ×10⁻² umol,>200 ×10⁻² umol,>100 ×10⁻² umol,>100 ×10⁻² umol,> 200 ×10⁻² µmol
C/C(=N\NC(=O)C1=C(O)c2ccccc2S(=O)(=O)N1C)c1ccc(Cl)cc1,134.4 ×10⁻² umol,32.3 ×10⁻² umol,128.6 ×10⁻² umol,81.7 ×10⁻² umol,12.3 ×10⁻² umol,62.2 ×10⁻² µmol,11.6 ×10⁻² umol,64.3 ×10⁻² umol,162.3 ×10⁻² umol,31 ×10⁻² umol,143.6 ×10⁻² umol,82 ×10⁻² umol,11 ×10⁻² umol,,30.9 ×10⁻² umol,166.4 ×10⁻² umol,67.2 ×10⁻² umol,72.6 ×10⁻² umol,124 ×10⁻² µmol
C/C(=N\NC(=O)C1=C(O)c2ccccc2S(=O)(=O)N1C)c1cccc(O)c1,>200 ×10⁻² umol,21 ×10⁻² umol,>200 ×10⁻² umol,>100 ×10⁻² umol,4.3 ×10⁻² umol,> 100 ×10⁻² µmol,4.5 ×10⁻² umol,>100 ×10⁻² umol,>200 ×10⁻² umol,19.3 ×10⁻² umol,>200 ×10⁻² umol,>100 ×10⁻² umol,4.2 ×10⁻² umol,23.1 ×10⁻² umol,18.2 ×10⁻² umol,>200 ×10⁻² umol,>100 ×10⁻² umol,>100 ×10⁻² umol,> 200 ×10⁻² µmol
